Assay results collected from several papers.
Each line is one published result; the experiments were not run side by side.
Target: Phosphatidylinositol 4,5-bisphosphate 3-kinase catalytic subunit gamma isoform (PIK3CG, Homo sapiens, UniProt P48736)

| Structure (SMILES) | effect on | technique | concentration | remaining binding |
| --- | --- | --- | --- | --- |
| COC(=O)Nc1nc2ccc(C(=O)c3ccccc3)cc2[nH]1 | cell-free assay | competition with immobilised ligand | 10 µM | 18% |
| COCCOc1nc(-c2ccc(Cl)nc2)nc2c1CN(C(=O)c1ncn3ccccc13)CC2 | cell-free assay | competition with immobilised ligand | 0.1 µM | 100% |
| O=C(c1ccc(Nc2ncc(Cl)c(-c3cc4ccccc4s3)n2)cc1)N1CCC(N2CCCC2)CC1 | binding | competition with immobilised ligand | 1 µM | 87% |
| CC1CCCN1c1nccc(-c2cnn3ncccc23)n1 (stereo not drawn) | binding | – | 1 µM | 100% |
| O=C(c1ccc(Nc2nccc(-c3cc4ccccc4s3)n2)cc1)N1CCC(N2CCCC2)CC1 | binding | competition with immobilised ligand | 1 µM | 27% |
| CN(C)c1ncc(F)c(-c2cnn3ncccc23)n1 | binding | – | 1 µM | 90% |
| NS(=O)(=O)c1cc(NC(=O)Cc2ccccc2)ccc1Oc1cccc(Cl)c1 | cell-free assay | competition with immobilised ligand | 1 µM | 77% |
| CN(C)c1nccc(-c2cnc3ncccn23)n1 | binding | – | 1 µM | 39% |
| O=C(Nc1cccnn1)N1CCC(=Cc2cccc(Oc3ccc(C(F)(F)F)cn3)c2)CC1 | cell-free assay | competition with immobilised ligand | 1 µM | 100% |
| COc1ncc2cc3ccccc3nc2c1C#N | cell-free assay | competition with immobilised ligand | 5 µM | 100% |
| O=C(Nc1c[nH]nc1C(=O)NC1CCNCC1)c1cc(F)cc(F)c1 | binding | competition with immobilised ligand | 1 µM | 100% |
| O=C(O)[C@@H]1[C@@H](Cn2nnc3ccccc3c2=O)CC[C@H]1C(=O)c1ccc(OCCC2CCOCC2)cc1 | cell-free assay | competition with immobilised ligand | 1 µM | 100% |
| C[C@H]1CCN(c2nccc(-c3cnn4ncccc34)n2)C1 | binding | – | 1 µM | 82% |
| C[C@H](c1cccc(C#N)c1)n1cc(Cl)cc(C(N)=O)c1=N | cell-free assay | competition with immobilised ligand | 1 µM | 98% |
| CC(C)(C)c1ccc(-c2nc(CBr)nn2-c2cccc(O)c2)cc1 | cell-free assay | competition with immobilised ligand | 10 µM | 94% |
| CCN1CCN(Cc2ccc(C(=O)Nc3ccc(C)c(Oc4ccc5c(c4)CC(=O)N5)c3)cc2C(F)(F)F)CC1 | binding | competition with immobilised ligand | 1 µM | 93% |
| F[C@@H]1CCN(c2nccc(-c3cnn4ncccc34)n2)C1 | binding | – | 1 µM | 100% |
| O=C(NCCCN1CCOCC1)c1ccc(Nc2nccc(-c3cc4ccccc4s3)n2)cc1 | binding | competition with immobilised ligand | 1 µM | 20% |
| CCCCN(CCCC)C(=O)CN1C[C@H](c2cc(OC)c3c(c2)OCO3)[C@@H](C(=O)O)[C@@H]1CC(C)(C)CCC | cell-free assay | competition with immobilised ligand | 1 µM | 76.9% |
| N[C@H]1CCN(c2nccc(-c3cnn4ncccc34)n2)C1 | binding | – | 1 µM | 100% |
| CNC(=O)[C@@H]1CC[C@@H](n2c(-c3ccc4cnccc4c3)nc3ccc(C(=O)NCc4cccc(C(N)=O)c4)cc32)C1 | binding | competition with immobilised ligand | 1 µM | 100% |
| CN(C)c1nccc(-c2cnn3ncccc23)n1 | binding | – | 1 µM | 76% |
| FC(F)(F)c1ccc2c(c1)nc(-c1cccnc1)n2C1CC1 | cell-free assay | competition with immobilised ligand | 1 µM | 92% |
| COc1cnc(Nc2cccc(S(N)(=O)=O)c2)nc1N1CCN(c2ccccc2)CC1 | binding | competition with immobilised ligand | 1 µM | 94% |
